Source: PubChem BioAssay (several laboratories)
KCNQ1 block – human KCNQ1 channel inhibition. P51787. CHO-K1 KCNQ1, FluxOR thallium flux fluorescence; stronger effect = higher value. B-score at 10 µM. 310,000 compounds, 1.3% hits. AID 2642;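 active means compounds whose thallium flux B-score, printed positive for inhibition, exceeds three library SD while starting fluorescence stays within three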;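 further: channel opened by potassium depolarization with thallium stimulus after 20 min compound exposure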
Target sequence (P51787 whole entry, looked up): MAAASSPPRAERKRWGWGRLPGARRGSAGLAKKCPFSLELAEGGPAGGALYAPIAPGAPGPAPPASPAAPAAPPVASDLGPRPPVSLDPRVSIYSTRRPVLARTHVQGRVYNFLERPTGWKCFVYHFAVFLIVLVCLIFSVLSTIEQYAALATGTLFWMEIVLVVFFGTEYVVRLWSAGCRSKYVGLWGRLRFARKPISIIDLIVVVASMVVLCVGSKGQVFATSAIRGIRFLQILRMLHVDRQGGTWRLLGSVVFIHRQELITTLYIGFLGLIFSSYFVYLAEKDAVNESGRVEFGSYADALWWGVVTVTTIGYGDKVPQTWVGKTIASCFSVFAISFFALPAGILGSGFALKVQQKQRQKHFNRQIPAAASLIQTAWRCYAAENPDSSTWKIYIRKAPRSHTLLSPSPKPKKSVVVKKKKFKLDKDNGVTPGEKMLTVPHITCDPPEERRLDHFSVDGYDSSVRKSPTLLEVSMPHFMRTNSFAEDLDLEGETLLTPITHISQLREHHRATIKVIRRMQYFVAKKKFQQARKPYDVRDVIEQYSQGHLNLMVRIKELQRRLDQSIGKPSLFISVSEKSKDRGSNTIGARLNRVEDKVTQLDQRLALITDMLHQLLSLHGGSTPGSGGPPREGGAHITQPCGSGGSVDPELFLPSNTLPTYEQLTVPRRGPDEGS
Cl transport mod – modulates chloride dependent transport by human KCC2; Q9H2X9; KCC2 cells, thallium flux FluoZin-2 fluorescence; B-score of Tl+ flux slope (higher = more flux/activation; lower = inhibition) at 10 µM; 190,000 compounds, 2.2% hits; AID 1456;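 active means thallium flux slope and its plate-corrected score both differing from the plate sample mean at a set confidence after two filtering rounds, in either direction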;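 further: slope of fluorescence scaled to starting intensity during 10 to 20 s after thallium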
hERG rescue – hERG (human) protection from proarrhythmic block. Q12809. CHO-hERG, FluxOR thallium flux, dofetilide IC70 present. activation (rescue from dofetilide block), less the hit threshold, % at 10 µM. 310,000 compounds, 0.51% hits. AID 1511;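 active means activation above the mean of controls blocked by dofetilide plus 5 SD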;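 further: thallium influx through hERG after potassium depolarization seen as dye fluorescence rise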
KCNK3 block – human KCNK3 channel inhibition, primary screen | B-score at 10 µM | 340,000 compounds, 0.84% hits | CHO-KCNK3 thallium flux, FluxOR fluorescence; stronger effect = lower value | O14649;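 active means B-score under library mean minus 4 SD, starting fluorescence ratio at most library mean plus 5 SD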;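 further: more negative B-score means stronger inhibition of thallium flux through KCNK3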
KCNK9 block – inhibitors of human KCNK9 two-pore domain potassium channel. Q9NPC2. HEK293 KCNK9, FluxOR thallium flux fluorescence; stronger effect = lower value. B-score at 10 µM. 310,000 compounds, 1.2% hits. AID 488922;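 active means ratio B-score over 3 SD below the library mean, with starting fluorescence within 5 SD of its mean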;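 further: negative B-score means less thallium flux so channel inhibition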
KCNQ1 act – human KCNQ1 channel potentiation or activation; CHO-K1 KCNQ1, thallium flux FluxOR fluorescence; stronger effect = higher value; B-score at 10 µM; 310,000 compounds, 0.35% hits; P51787;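 active means fluorescence ratio B-score, a plate-corrected score, at least three library SD, with initial intensity B-score within 5 SD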
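System: Stable KCNQ1 CHO-K1 line | Incubation: 90 min dye loading and 20 min compound exposure, both at room temperature | Measure: Ratio B score | Medium: Assay buffer for compound exposure, DMSO matched across wells | Compound dosing: Single-concentration screen | Probe or stimulus: K+/Tl+ depolarizing stimulus | Measured by: Kinetic FluxOR fluorescence, 10 s baseline plus 110 s post-stimulus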
The depositor's hits bear a star; i = inactive; / = no result given. An excerpt weighted towards active compounds, which were near 4.1% of everything screened.

SMILES	KCNQ1 block	Cl transport mod	hERG rescue	KCNK3 block	KCNK9 block	KCNQ1 act
COc1ccc([N+](=O)[O-])cc1NCc1ccccc1C	i	0.7	0	i	i	i
CC(NC(=O)c1ccccc1)C(=O)OCC(=O)c1c(N)n(C)c(=O)n(C)c1=O (stereo not given)	/	/	/	i	/	/
Cc1cc(C)c2[nH]c(C(=O)Nc3ccc(F)cc3Br)cc2c1	i	/	0	i	i	i
Cc1ccc(C)c(NC(=O)c2ccccc2C(=O)c2ccccc2)c1	i	-0.25	-12	/	-10*	i
CCOC(=O)C1=C(C)n2c(s/c(=C/c3cccc([N+](=O)[O-])c3)c2=O)=NC1c1ccc(O)c(OC)c1 (stereo not given)	6*	0.21	-14	i	i	i
N#Cc1c(-c2ccccc2Cl)c2c([nH]c1=O)-c1ccccc1OC2	i	-0.36	-7	i	i	i
O=C(Nc1ccc(OC(F)(F)F)cc1)Nc1cccc([N+](=O)[O-])c1	7*	0.69	-18	i	i	i
CC(C)C(c1nnnn1Cc1ccccc1)N1CCN(Cc2ccco2)CC1 (stereo not given)	i	0.024	-4	i	i	i
Cc1ccc(NC(=O)C(C)c2cccc(C(=O)c3ccccc3)c2)cc1O (stereo not given)	8*	-2.7	-15	i	i	i
Cc1ccc(OCCN2C(=O)c3ccccc3C2=O)c([N+](=O)[O-])c1	i	-1.7	-9	i	i	9*
O=C(COc1cccc2ccccc12)N/N=C/c1ccccc1OCc1ccc(C(=O)O)cc1	11*	-0.084	-14	i	i	i
O=C(OCC(=O)N(C1CCCCC1)C1CCCCC1)c1ccc(O)cc1	i	/	-5	i	i	i
COCCN(Cc1cc2cc3c(cc2nc1Cl)OCO3)C(=O)c1ccc(C)cc1	i	0.03	-6	i	i	29*
CCC1CN(C(=O)NCc2cccc(OC)c2)c2cc(Cl)ccc2O1 (stereo not given)	i	/	-4	i	i	i
CN(C(=O)COC(=O)c1ccccc1SCC(=O)N1CCCC1)C1CCS(=O)(=O)C1 (stereo not given)	i	/	-11	i	i	i
Cc1ccc(OCCOC(=O)c2cccc(S(=O)(=O)N3CC(C)OC(C)C3)c2)cc1 (stereo not given)	/	/	/	i	/	/
Cc1ccc(OC(C)C(=O)Nc2ccccc2C(=O)NCc2cccnc2)cc1C (stereo not given)	6*	/	-24	i	i	i
Cc1[nH]n(-c2ccccc2)c(=O)c1Sc1ccc(Cl)cc1	i	-0.44	-12	i	i	i
CN(C(=O)c1cccc(NC(=O)Cc2ccc(NC(=O)C3CCCN(C(=O)C4CC4)C3)cc2)c1)C1CCCCC1 (stereo not given)	/	/	/	i	/	/
COc1cc(NC(=O)CNC(=O)Cn2ccc3ccccc3c2=O)cc(OC)c1OC	i	/	-6	i	i	i
Cc1ccc(Oc2ncc(CN3CCOCC3)s2)cc1	i	0.51	-12	i	i	i
CCN(CC)CCN(C(=O)c1ccc2c(c1)CCCC2)c1nc2ccc(OC)cc2s1	12*	/	-29	i	i	i
Nc1nc(O)c(N=Nc2ccc(S(N)(=O)=O)cc2)c(=O)[nH]1	i	/	4.8*	/	i	i
Cc1cc(C)cc(C(=O)OCC(=O)Nc2ncccn2)c1	/	/	/	i	/	/
Cc1ccc(CNC(=O)CSc2nc3ccsc3c(=O)n2Cc2ccccn2)cc1	i	0.1	-8	i	i	i
SMILES	KCNQ1 block	Cl transport mod	hERG rescue	KCNK3 block	KCNK9 block	KCNQ1 act
O=C(NNC(=S)Nc1cccc2ccccc12)c1cccc(Br)c1	i	14*	-14	i	i	i
CN(C)CCCNS(=O)(=O)c1ccc(N2CCC(c3ccc(Cl)cc3)=N2)cc1	9*	/	8.7*	/	-11*	i
O=C(Nc1ccc(Cl)c(Cl)c1)c1ccc(Cl)c(Cl)c1	7*	-0.63	-7	i	i	i
N#C/C(=N\Nc1ccc(Cl)cc1)C(N)=S	6*	-1.9	-12	i	i	i
CSc1cccc(NC(=O)CSc2ncccc2C(=O)Oc2cccc([N+](=O)[O-])c2)c1	i	0.64	-6	i	i	i
Cc1ccc(C)n1-c1sc2c(c1C#N)CCC(C)C2 (stereo not given)	i	-0.058	-5	i	-7.4*	i
O=C(CCOc1ccccc1)Nc1cccc([N+](=O)[O-])c1	i	-1.8	-3	i	i	i
COc1ccc(-c2cc(-c3nc4ccccn4c3NCc3ccccc3)ccc2OC)cc1	/	/	/	-8.7*	/	/
CCOC(=O)N1CCN(C(=O)CNC(=O)Cn2cnc3ccccc3c2=O)CC1	i	0.22	-4	i	i	i
COc1cccc(C(=O)NNC(=O)C(=O)Nc2cccc(Cl)c2C)c1	i	/	23*	i	i	36*
CC[C@@H](C)[C@H](CN[C@H](CNC)C(C)C)NC[C@@H](C)c1ccc(CC(C)C)cc1	8*	/	-29	i	i	i
CCn1cc(C(=O)NCC(OC)OC)c(=O)c2cc(S(=O)(=O)N3CCC(C)CC3)ccc21	6*	/	-10	i	i	i
NC(=O)c1ccc(Br)c(S(=O)(=O)N2CCCCC2)c1	i	/	-11	i	i	i
Cc1ccc(S(=O)(=O)Nc2c(C)[nH]c(=O)[nH]c2=O)cc1C	i	0.018	5.0*	i	i	i
CC1Sc2ccc(C(=O)OCc3ccccc3Cl)cc2NC1=O (stereo not given)	i	/	-10	i	i	i
CCOc1ccc(C(=O)/C=C/c2ccc(OC)c(OC)c2)cc1	i	-0.38	-8	i	i	i
COc1ccc(C)cc1NC(=O)CO/N=C(\N)CC(=O)NC1CCCCC1	/	/	/	i	/	/
CCOc1ccc(NC(=O)CN(C)C(=O)c2cn(-c3ccc(F)cc3)nc2-c2cccc(OC)c2)cc1OCC	7*	/	-12	i	i	i
CCCN1C(=O)/C(=C/C=C2\N(CC)c3ccccc3C2(C)C)SC1=S	8*	-0.31	-12	i	i	i
Cc1ccc(C(=O)NC(=S)NNC(=O)COc2ccc([N+](=O)[O-])cc2)cc1	i	/	-8	i	i	8*
Cc1cccc(NC(=S)NNC(=O)c2sccc2C)c1	i	1.9	-5	i	i	i
Cc1cc(NC(=O)C(C)Oc2ccccc2)no1 (stereo not given)	i	/	-7	i	i	i
